In ChEMBL document CHEMBL1765017, “Homoisoflavonoids: natural scaffolds with potent and selective monoamine oxidase-B inhibition properties” (J Med Chem, 2011):

What was measured:
[1] = target: T1, Amine oxidase [flavin-containing] A (Homo sapiens, UniProt P21397); assay: Inhibition of human recombinant MAO-A expressed in baculovirus infected BTI-TN-5B1-4 insect sells assessed as hydrogen peroxide production at 100 uM by fluorimetric method; settings: for inhibition at 100 µM: BTI-TN-5B1-4, human; for inhibition (INH): human, bti-tn-5b1-4, 100 µM
T1 sequence (P21397 whole entry): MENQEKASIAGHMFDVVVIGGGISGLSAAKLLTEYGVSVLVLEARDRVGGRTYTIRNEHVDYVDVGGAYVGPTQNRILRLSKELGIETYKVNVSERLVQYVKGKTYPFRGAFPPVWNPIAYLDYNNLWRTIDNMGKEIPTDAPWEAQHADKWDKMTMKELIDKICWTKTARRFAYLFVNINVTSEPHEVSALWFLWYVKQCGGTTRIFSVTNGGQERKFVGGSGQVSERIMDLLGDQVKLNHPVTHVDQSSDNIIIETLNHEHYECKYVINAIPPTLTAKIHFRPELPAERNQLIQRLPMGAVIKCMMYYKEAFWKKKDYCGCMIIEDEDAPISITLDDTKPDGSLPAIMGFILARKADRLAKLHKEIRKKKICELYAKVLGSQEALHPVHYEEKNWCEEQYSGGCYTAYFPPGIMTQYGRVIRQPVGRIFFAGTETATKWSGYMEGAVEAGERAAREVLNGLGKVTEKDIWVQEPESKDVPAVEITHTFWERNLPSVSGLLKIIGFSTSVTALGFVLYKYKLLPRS
In short: (§1)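 Microsomal human MAO-A or MAO-B from BTI-TN-5B1-4 insect cells infected with recombinant baculovirus carrying the isoform cDNA. p-Tyramine was the substrate for both isoforms. H2O2 production was detected fluorimetrically with the Amplex Red reagent. Compounds were checked for direct reaction with Amplex Red. Highest concentrations tested were 100 μM, or 1 mM for some compounds.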

[2] = target: T2, Amine oxidase [flavin-containing] B (Homo sapiens, UniProt P27338); assay: biochemical; assay type: cell-based, BTI-TN-5B1-4
T2 sequence (P27338 whole entry): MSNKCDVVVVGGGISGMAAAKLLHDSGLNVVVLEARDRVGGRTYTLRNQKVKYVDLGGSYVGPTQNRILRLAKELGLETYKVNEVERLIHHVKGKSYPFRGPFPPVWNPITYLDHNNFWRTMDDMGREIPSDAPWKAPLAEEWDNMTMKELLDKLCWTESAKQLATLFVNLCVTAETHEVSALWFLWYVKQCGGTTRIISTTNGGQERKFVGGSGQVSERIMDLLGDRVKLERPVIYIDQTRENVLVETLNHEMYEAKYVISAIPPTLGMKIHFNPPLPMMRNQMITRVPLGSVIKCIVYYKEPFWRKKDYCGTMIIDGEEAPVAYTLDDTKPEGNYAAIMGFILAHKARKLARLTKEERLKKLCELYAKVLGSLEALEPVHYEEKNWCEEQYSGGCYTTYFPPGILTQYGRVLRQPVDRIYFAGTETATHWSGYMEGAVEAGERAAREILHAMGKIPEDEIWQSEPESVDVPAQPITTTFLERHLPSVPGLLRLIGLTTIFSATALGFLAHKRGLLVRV

[3] = target: T1, Amine oxidase [flavin-containing] A; assay: Inhibition of human recombinant MAO-A expressed in baculovirus infected BTI-TN-5B1-4 insect sells assessed as hydrogen peroxide production by fluorimetric method
[4] = species: Homo sapiens; assay: Selectivity index, ratio of IC50 for human MAO-A to IC50 for human MAO-B
In short: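 SI = IC50(hMAO-A)/IC50(hMAO-B). IC50s come from the Amplex Red fluorimetric assay of H2O2 from p-tyramine using baculovirus-expressed human isoforms, mean ± SEM of five experiments.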

[5] = target: T2, Amine oxidase [flavin-containing] B; assay: Inhibition of human recombinant MAO-B expressed in baculovirus infected BTI-TN-5B1-4 insect sells assessed as hydrogen peroxide production at 10 nM measured after repeated washing by fluorimetric method; settings: BTI-TN-5B1-4, human
[6] = target: T1, Amine oxidase [flavin-containing] A; assay: Inhibition of human recombinant MAO-A expressed in baculovirus infected BTI-TN-5B1-4 insect sells assessed as hydrogen peroxide production at 50 uM measured after repeated washing by fluorimetric method; settings: BTI-TN-5B1-4, human
[7] = target: T1, Amine oxidase [flavin-containing] A; assay: Inhibition of human recombinant MAO-A expressed in baculovirus infected BTI-TN-5B1-4 insect sells assessed as hydrogen peroxide production at 50 uM by fluorimetric method; settings: BTI-TN-5B1-4, human
[8] = target: T2, Amine oxidase [flavin-containing] B; assay: Inhibition of human recombinant MAO-B expressed in baculovirus infected BTI-TN-5B1-4 insect sells assessed as hydrogen peroxide production at 10 nM by fluorimetric method; settings: BTI-TN-5B1-4, human
[9] = target: T2, Amine oxidase [flavin-containing] B; assay: Inhibition of human recombinant MAO-B expressed in baculovirus infected BTI-TN-5B1-4 insect sells assessed as hydrogen peroxide production at 100 uM by fluorimetric method; settings: for inhibition (INH): human, bti-tn-5b1-4, 100 µM; for inhibition at 100 µM: BTI-TN-5B1-4, human; in short: as §1
[10] = target: T1, Amine oxidase [flavin-containing] A; assay: Inhibition of human recombinant MAO-A expressed in baculovirus infected BTI-TN-5B1-4 insect sells assessed as hydrogen peroxide production at 500 uM measured after repeated washing by fluorimetric method; settings: BTI-TN-5B1-4, human
In short: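 Microsomal hMAO-A from insect cells infected with recombinant baculovirus. After exposure to inhibitor, the enzyme was washed repeatedly by centrifugation-ultrafiltration. Remaining activity was then read by Amplex Red fluorescence as H2O2 formed from p-tyramine. Percent inhibition is compared with before washing by ANOVA/Dunnett's. Mean ± SEM, n = 5.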

[11] = target: T2, Amine oxidase [flavin-containing] B; assay: Inhibition of human recombinant MAO-B expressed in baculovirus infected BTI-TN-5B1-4 insect sells assessed as hydrogen peroxide production at 1 mM by fluorimetric method; settings: bti-tn-5b1-4, 1000 µM; in short: as §1
[12] = target: T1, Amine oxidase [flavin-containing] A; assay: Inhibition of human recombinant MAO-A expressed in baculovirus infected BTI-TN-5B1-4 insect sells assessed as hydrogen peroxide production at 500 uM by fluorimetric method; settings: BTI-TN-5B1-4, human
In short: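 Microsomal hMAO-A from insect cells (BTI-TN-5B1-4) infected with recombinant baculovirus carrying the hMAO-A cDNA. Fluorimetric Amplex Red assay measures H2O2 formed from p-tyramine, the substrate. Percent inhibition is expressed against control activity, given as pmol p-tyramine oxidised per min. Mean ± SEM of five experiments.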

Compound	IC50 [2]	inhibition (INH) [1]	also measured
COc1cc(/C=C2\COc3ccccc3C2=O)ccc1O	104 nM	–	inhibition at 100 µM [1]: 40%
COc1ccc(/C=C2\COc3ccccc3C2=O)cc1O	477 nM	Not Active	–
O=C1/C(=C/c2ccc(O)c(O)c2)COc2ccccc21	141 nM	–	IC50 [3]: 4740 nM; Ratio IC50 [4]: 34
O=C1/C(=C/c2ccc(O)cc2)COc2cc(O)cc(O)c21	8.61 nM	–	inhibition at 0.01 µM [5]: 36.2%; IC50 [3]: 11500 nM; inhibition at 50 µM [6]: 61.8%; inhibition at 50 µM [7]: 68.3%; inhibition at 0.01 µM [8]: 48.7%; Ratio IC50 [4]: 1330
O=C1/C(=C/c2ccc(O)c([N+](=O)[O-])c2)COc2ccccc21	491 nM	Not Active	–
O=c1c(Cc2ccc(Cl)cc2)coc2ccccc12	–	Not Active	inhibition (INH) [9]: Not Active
COc1cccc(/C=C2\COc3ccccc3C2=O)c1OC	1920 nM	Not Active	–
O=C1/C(=C/c2ccc(Cl)cc2)COc2ccc(Cl)cc21	31.8 nM	Not Active	–
O=C1c2ccccc2OCC1Cc1ccc(O)cc1 (stereo unspecified)	–	Not Active	inhibition at 100 µM [9]: 40%
O=c1c(Cc2ccc(Cl)cc2)coc2ccc(Cl)cc12	–	Not Active	inhibition at 100 µM [9]: 40%
O=C1c2cc(Cl)ccc2OCC1Cc1ccc(Cl)cc1 (stereo unspecified)	3070 nM	Not Active	–
O=c1c(Cc2ccc(O)cc2)coc2ccccc12	–	Not Active	inhibition at 100 µM [9]: 40%
Nc1cc(/C=C2\COc3ccccc3C2=O)ccc1O	484 nM	–	IC50 [3]: 1440 nM; Ratio IC50 [4]: 3
O=C1c2ccccc2OCC1Cc1ccccc1 (stereo unspecified)	58500 nM	Not Active	–
O=C1/C(=C/c2ccccc2)COc2ccc(Cl)cc21	331 nM	Not Active	–
O=c1c(Cc2ccccc2)coc2ccccc12	–	Not Active	inhibition (INH) [9]: Not Active
O=C1/C(=C/c2ccc(Cl)cc2)COc2cc(Cl)cc(Cl)c21	13 nM	Not Active	–
O=C1/C(=C/c2ccc(O)cc2)COc2ccccc21	55.4 nM	Not Active	–

Compound	IC50 [2]	inhibition (INH) [1]	also measured
O=C(O)c1cc(/C=C2\COc3ccccc3C2=O)ccc1O	–	Not Active	inhibition (INH) [9]: Not Active
COc1ccc(Cc2coc3ccccc3c2=O)cc1	21600 nM	Not Active	–
O=C1c2c(Cl)cc(Cl)cc2OCC1Cc1ccc(Cl)cc1 (stereo unspecified)	4590 nM	Not Active	–
O=C1/C(=C/c2ccccc2)COc2ccccc21	480 nM	Not Active	–
COc1ccc(Cc2coc3cc(OC)cc(OC)c3c2=O)cc1	–	Not Active	inhibition at 100 µM [9]: 40%
COc1ccc(/C=C2\COc3cc(OC)cc(OC)c3C2=O)cc1	1570 nM	Not Active	–
CC(=O)Nc1ccc(/C=C2\COc3ccccc3C2=O)cc1	1060 nM	–	IC50 [3]: 2100 nM; Ratio IC50 [4]: 2
O=c1c(Cc2ccc(Cl)cc2)coc2cc(Cl)cc(Cl)c12	439 nM	–	inhibition at 100 µM [1]: 40%
CN(C)c1ccc(/C=C2\COc3ccccc3C2=O)cc1	8.51 nM	Not Active	–
O=C1c2ccccc2OCC1Cc1ccc(Cl)cc1 (stereo unspecified)	7370 nM	Not Active	–
Nc1ccc(/C=C2\COc3ccccc3C2=O)cc1	879 nM	Not Active	–
COc1ccc(/C=C2\COc3ccccc3C2=O)c(O)c1	1330 nM	–	inhibition at 100 µM [1]: 40%
COc1ccc(/C=C2\COc3ccccc3C2=O)c(OC)c1OC	1310 nM	Not Active	–
COc1ccc(/C=C2\COc3ccccc3C2=O)c(OC)c1	248 nM	Not Active	–
COc1cc(/C=C2\COc3ccccc3C2=O)cc(OC)c1OC	20700 nM	Not Active	–
O=C(NCCN1CCOCC1)c1ccc(Cl)cc1 [MOCLOBEMIDE]	–	–	inhibition at 500 µM [10]: 11.4%; inhibition (INH) [11]: Not Active; inhibition at 500 µM [12]: 86%
O=C1/C(=C/c2ccc(Cl)cc2)COc2ccccc21	154 nM	Not Active	–
COc1ccc(/C=C2\COc3ccccc3C2=O)cc1	58.9 nM	Not Active	–
